Test results from PubChem BioAssay AID602403 (The Scripps Research Institute Molecular Screening Center, 2012).
A number with no mark means an inactive call.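 The calls were made as follows: active = inhibition of the enzyme-probe labelling of at least 50% at one fixed dose; inactive = inhibition below 50%.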

Biological target: Diacylglycerol lipase-alpha (Mus musculus) (UniProt Q6WQJ1)
Experiment: blocking of DAGLa probe labeling in membranes – biochemical, gel-based competitive ABPP, recombinant, fluorescence, selectivity assay for DAGLb inhibitor project, late-stage follow-up (AID 602403)
Conditions: HEK293T membrane mouse DAGLa, at 0.4 µM, hits give high values
Method in brief: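 Material: membrane proteome of 293T HEK cells transiently overexpressing mouse DAGLa; Also added: HT-01 probe, 1 µM; Read-out: percent inhibition from band integrated optical density versus DMSO control; Benchmarks: high control DMSO without compound, low control blank-gel background; Measured by: in-gel fluorescence after SDS-PAGE; Schedule: 30 min compound plus 30 min probe, 37 °C.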

Chain of Diacylglycerol lipase-alpha (Mus musculus) (Q6WQJ1 whole entry, looked up): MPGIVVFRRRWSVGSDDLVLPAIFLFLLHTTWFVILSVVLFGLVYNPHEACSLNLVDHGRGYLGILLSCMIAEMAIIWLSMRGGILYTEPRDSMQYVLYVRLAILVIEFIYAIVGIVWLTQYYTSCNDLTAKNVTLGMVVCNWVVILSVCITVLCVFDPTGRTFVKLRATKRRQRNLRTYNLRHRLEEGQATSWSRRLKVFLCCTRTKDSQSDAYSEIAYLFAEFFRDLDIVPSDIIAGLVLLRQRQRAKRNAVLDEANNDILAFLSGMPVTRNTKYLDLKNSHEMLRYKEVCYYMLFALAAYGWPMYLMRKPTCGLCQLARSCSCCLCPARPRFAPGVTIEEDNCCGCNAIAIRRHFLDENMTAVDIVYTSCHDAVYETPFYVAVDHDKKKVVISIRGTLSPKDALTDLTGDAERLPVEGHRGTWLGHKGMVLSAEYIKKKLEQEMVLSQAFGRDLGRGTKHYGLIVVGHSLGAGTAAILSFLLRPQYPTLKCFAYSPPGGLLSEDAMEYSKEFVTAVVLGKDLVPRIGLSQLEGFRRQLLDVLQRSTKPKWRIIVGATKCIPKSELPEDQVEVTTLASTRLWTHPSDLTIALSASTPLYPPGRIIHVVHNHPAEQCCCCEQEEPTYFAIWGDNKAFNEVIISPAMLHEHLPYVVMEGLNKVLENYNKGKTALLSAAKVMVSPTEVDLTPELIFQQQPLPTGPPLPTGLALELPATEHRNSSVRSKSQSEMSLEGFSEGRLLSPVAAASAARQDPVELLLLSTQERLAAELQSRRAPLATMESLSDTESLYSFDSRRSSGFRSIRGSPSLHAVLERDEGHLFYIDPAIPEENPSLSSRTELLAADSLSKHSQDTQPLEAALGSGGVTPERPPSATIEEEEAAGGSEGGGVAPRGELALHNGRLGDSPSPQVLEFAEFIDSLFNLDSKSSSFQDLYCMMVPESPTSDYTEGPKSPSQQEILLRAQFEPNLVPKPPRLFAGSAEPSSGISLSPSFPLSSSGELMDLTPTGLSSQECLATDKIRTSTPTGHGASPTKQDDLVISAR

O=C(N1CCCCC1Cc1ccccc1)n1cc(-c2ccc(-c3ccccc3)cc2)nn1 (stereo unspecified)
inhibition: 40%
